Screening results as filed in PubChem.
A selection: hits, their analogues and other compounds. The true share with any hit is near 1.6%.
FLuc inh counter – firefly luciferase enzyme inhibitors, primary screen, artefact control for luciferase-based inhibitor screens, biochemical, luminescence, ATPLite. inhibition, % at 10 µM. 10 min. 200,000 tested, 1.5% active. Luciferin 4-monooxygenase (Photinus pyralis), P08659;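 active = inhibition above about 50% when tested at 10 µM, limit read from the data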
Target sequence (P08659 whole entry, looked up): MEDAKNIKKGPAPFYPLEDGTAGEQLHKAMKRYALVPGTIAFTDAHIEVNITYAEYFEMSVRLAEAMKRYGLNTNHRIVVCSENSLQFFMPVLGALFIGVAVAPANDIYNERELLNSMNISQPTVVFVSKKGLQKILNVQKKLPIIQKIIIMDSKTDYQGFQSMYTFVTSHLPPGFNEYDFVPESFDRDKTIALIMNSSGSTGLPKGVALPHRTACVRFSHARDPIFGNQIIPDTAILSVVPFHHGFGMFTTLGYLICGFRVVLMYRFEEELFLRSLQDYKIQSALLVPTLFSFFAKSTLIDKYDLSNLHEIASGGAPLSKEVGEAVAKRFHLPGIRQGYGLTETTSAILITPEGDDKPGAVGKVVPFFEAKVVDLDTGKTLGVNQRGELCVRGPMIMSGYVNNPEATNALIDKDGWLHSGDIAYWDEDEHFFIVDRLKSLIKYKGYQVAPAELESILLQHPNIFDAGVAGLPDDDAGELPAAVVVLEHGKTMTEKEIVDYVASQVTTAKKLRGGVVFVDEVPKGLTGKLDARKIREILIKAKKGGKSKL
FLuc stim CS – FLuc activators, initial screening, artefact control for FLuc-dependent activation tests, biochemical, ATPlite luminescence | 200,000 tested, under 10 active | Luciferin 4-monooxygenase (Photinus pyralis), P08659 | activation factor at 10 µM | ATPlite luciferase biochemical, 10 min; 0 = ATP-free wells, 1 = DMSO control;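 active = luciferase activation factor, scaled between plate controls, of at least 2 with compound at 10 µM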
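Assay system: Luciferase/luciferin detection reagent, cell-free biochemical luciferase assay / Read-out: luciferase activation / Benchmarks: No-ATP low control, compound-free enzyme-plus-ATP high control / Medium: PBS buffer for ATP / Detection: luminescence measurement of luciferase light output / Schedule: 10 min at ambient temperature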
PPC-1+TRAIL kill – compounds killing PPC-1 cancer cells with TRAIL present, primary screen, TRAIL potentiator project, ATPLite luminescence, uHTS; AID 1443, 2008; cell killing (% activity), % at 4 µM or 5 µM; PPC-1 cells + TRAIL, ATPLite viability luminescence; 220,000 tested, 0.41% active;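 active = cell killing above 50% in the first pass at 4 µM, then a duplicate retest at 5 µM averaging 50% or more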;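 also: plate controls were cells with TRAIL plus DMSO for no effect and medium-only wells lacking cells for full effect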
TRAIL sens C8 – viability loss with TRAIL in NB7+C8 cells, primary screen, TRAIL sensitizer project, cell-based, ATPlite luminescence. inhibition (viability loss, TRAIL sensitization), % at 10 µM. 360,000 tested, 1% active. AID 624354, 2012;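 active = compounds causing at least 50% loss of cell viability in the single-dose screen, relative to plate controls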
An asterisk follows results filed as active.

For O=c1[nH]c(=S)[nH]c2nccnc12 the results were TRAIL sens C8 1.6.
For O=C(CC(Nc1ccc(F)cc1)C(=O)O)c1ccccc1 (configuration not stated) the results were FLuc inh counter 86.8*, FLuc stim CS 0.1, PPC-1+TRAIL kill 4.6 and TRAIL sens C8 59.8*.
Screening C[C@H]1CN([C@@H](C)CO)C(=O)CCCn2nncc2CO[C@@H]1CN(C)S(=O)(=O)c1cn(C)cn1 returned TRAIL sens C8 -5.2.
Cc1ccc(C)c(C(=O)COC(=O)c2cccc(N3C(=O)c4c(C)nc5ccccc5c4C3=O)c2)c1 was read as FLuc inh counter 60.4*, FLuc stim CS 0.4, PPC-1+TRAIL kill 64.6* and TRAIL sens C8 56.7*.
Screening CCOC(=O)c1ccccc1N=Cc1c(O)c2ccccc2oc1=O returned TRAIL sens C8 -9.5.
Screening CCc1nc(N)nc(N)c1-c1ccc(NCCN)c([N+](=O)[O-])c1 returned TRAIL sens C8 79.4*.
COc1ccc(C/C(N)=N/OC(=O)c2ccc(Cl)cc2)cc1 was read as FLuc inh counter -4.8, FLuc stim CS 1, PPC-1+TRAIL kill 7.0 and TRAIL sens C8 2.7.
Screening O=C(O)CSc1cc(NS(=O)(=O)c2ccc(Br)cc2)c2ccccc2c1O returned TRAIL sens C8 48.2*.
Cn1c(NC(=O)c2ccc(F)cc2)nc2ccccc21 was read as TRAIL sens C8 64.3*.
O=C(Nc1nc2ccccc2c2nc3ccccc3n12)c1ccc(F)cc1 was read as FLuc inh counter -4.6, FLuc stim CS 1 and PPC-1+TRAIL kill 6.0.
COc1ccccc1/C=N/OC(=O)c1ccc(C)cc1 was read as FLuc inh counter 71.2*, FLuc stim CS 0.3, PPC-1+TRAIL kill 6.7 and TRAIL sens C8 -14.9.
COc1ccc(-c2noc(-c3csc([C@@H]4O[C@H](CO)[C@H](O)[C@H](O)[C@H]4O)n3)n2)cc1OC was read as TRAIL sens C8 -2.1.
For O=C(N/N=C/c1ccccc1C(F)(F)F)c1ccc(O)cc1 the results were FLuc inh counter 55.4*, FLuc stim CS 0.4, PPC-1+TRAIL kill 23.7 and TRAIL sens C8 20.8.
For O=S(=O)(c1ccc(Nc2ccc(-c3ccc4c(c3)OCCO4)nn2)cc1)N1CCCC1 the results were FLuc inh counter 20.3, FLuc stim CS 0.8, PPC-1+TRAIL kill 28.7 and TRAIL sens C8 23.1.
For c1csc(C2=NNC(=NC3CCCCC3)SC2)c1 the results were FLuc inh counter 74.5*, FLuc stim CS 0.3, PPC-1+TRAIL kill 24.4 and TRAIL sens C8 15.4.
N/C(=N\OC(=O)C(c1ccccc1)c1ccccc1)c1ccccn1 was read as FLuc inh counter -8.2, FLuc stim CS 1.1, PPC-1+TRAIL kill -6.2 and TRAIL sens C8 42.2.
For Cc1cccc(NC(=O)c2cc3ccccc3c(=O)o2)n1 the results were TRAIL sens C8 59.7*.
For CN(C)c1cccc(C(=O)NCCCSc2ccccc2)c1 the results were TRAIL sens C8 10.5.
`Cn1cc([N+](=O)[O-])c(C(=O)Nc2ccc(C3CCCCC3)cc2)n1` gave FLuc inh counter 13.9, FLuc stim CS 0.9, PPC-1+TRAIL kill 46.0 and TRAIL sens C8 60.9*.
O=C(Nc1cccnc1)c1cc(-c2ccc3c(c2)OCO3)on1 was read as FLuc inh counter 68.2*, FLuc stim CS 0.3, PPC-1+TRAIL kill 17.1 and TRAIL sens C8 9.6.
For O=C(N/N=C/c1cc(Br)ccc1O)c1ccccc1Cl the results were FLuc inh counter 7.8, FLuc stim CS 0.9, PPC-1+TRAIL kill 42.9 and TRAIL sens C8 56.1*.
For O=C(CCN1C(=O)c2ccccc2C1=O)Nc1nc2ccccc2s1 the results were FLuc inh counter 3.3, FLuc stim CS 1, PPC-1+TRAIL kill 16.1 and TRAIL sens C8 3.0.
For Cc1ccc(S(=O)(=O)N2CCN(C(=O)c3c(-c4ccccc4)noc3C)CC2)c(C)c1 the results were TRAIL sens C8 -0.4.
`Cc1ccc(-n2c(C)cc(C(=O)COC(=O)c3ccc[nH]c3=O)c2C)cc1` gave FLuc inh counter 81.2*, FLuc stim CS 0.2, PPC-1+TRAIL kill 48.6 and TRAIL sens C8 60.8*.
Screening Cc1cccc(C(=O)O/N=C(\N)c2cccc([N+](=O)[O-])c2)c1 returned FLuc inh counter 87.1*, FLuc stim CS 0.1, PPC-1+TRAIL kill 2.2 and TRAIL sens C8 45.0.
COc1ccc(-c2nc3ccccc3n2Cc2ccccc2)cc1 was read as FLuc inh counter 4.8, FLuc stim CS 1, PPC-1+TRAIL kill 7.7 and TRAIL sens C8 4.5.
For Nc1ccc2nc(-c3cccc(-c4nc5ccc(N)cc5[nH]4)c3)[nH]c2c1 the results were TRAIL sens C8 -4.9.
COc1ccc(-c2cc(C(=O)N3CCCC3)no2)cc1 was read as TRAIL sens C8 61.5*.
Screening Cc1nnc2c(SC(C)C)nc3ccccc3n12 returned TRAIL sens C8 -15.9.
`CCn1c(C)nc2cc(C(=O)NN=Cc3ccccc3OC(F)F)ccc21` gave TRAIL sens C8 4.4.
Screening CC(NC(=O)CNC(=O)c1ccccc1F)c1ccc(-n2ccnc2)cc1 (configuration not stated) returned TRAIL sens C8 -16.1.
For O=C(Nc1ccc(-c2cn3ccccc3n2)cc1)c1cccs1 the results were FLuc inh counter 73.1*, FLuc stim CS 0.3, PPC-1+TRAIL kill 45.9 and TRAIL sens C8 51.9*.
For Cc1ccc(/C=C2\Sc3ccccc3C2=O)s1 the results were FLuc inh counter 87.3*, FLuc stim CS 0.1, PPC-1+TRAIL kill 10.8 and TRAIL sens C8 8.1.
Cc1ccccc1C(=O)O/N=C(\N)c1cccc([N+](=O)[O-])c1 was read as FLuc inh counter 90.7*, FLuc stim CS 0.1, PPC-1+TRAIL kill 35.7 and TRAIL sens C8 73.6*.
O=C(/C=C/c1ccco1)Nc1nc(-c2ccccc2)cs1 was read as FLuc inh counter 27.5, FLuc stim CS 0.7, PPC-1+TRAIL kill 5.4 and TRAIL sens C8 18.9.
Cc1cc2nc(-c3ccc(SCc4ccc(C(=O)O)cc4)nc3)[nH]c2cc1C was read as FLuc inh counter 17.5, FLuc stim CS 0.8, PPC-1+TRAIL kill 20.0 and TRAIL sens C8 7.3.
Cc1nn(-c2ccccc2)c2nc(N)c(C#N)c(-c3ccc(F)cc3)c12 was read as FLuc inh counter 0.2, FLuc stim CS 1, PPC-1+TRAIL kill 11.5 and TRAIL sens C8 57.7*.
CS(=O)(=O)c1ccc(Sc2nc3ccccc3[nH]2)c([N+](=O)[O-])c1 was read as FLuc inh counter -1.0, FLuc stim CS 1, PPC-1+TRAIL kill 5.7 and TRAIL sens C8 4.0.
`Cc1ccc(S(=O)(=O)N(C)c2ccccc2C(=O)Nc2c(F)cccc2F)cc1` gave TRAIL sens C8 10.4.
`Cc1c(NC(=O)COC(=O)c2cccc(F)c2)c(=O)n(-c2ccccc2)n1C` gave TRAIL sens C8 17.1.
CCCN(CC(=O)Nc1ccccc1C)C(=O)CCl was read as FLuc inh counter -2.5, FLuc stim CS 1, PPC-1+TRAIL kill 35.8 and TRAIL sens C8 91.0*.
`Cc1cc(-c2ccccc2)nc(N/N=C/c2cccnc2)n1` gave FLuc inh counter 74.1*, FLuc stim CS 0.3, PPC-1+TRAIL kill 37.7 and TRAIL sens C8 38.8.
